The subject of experiment [1] is Staphylococcus aureus. In words: Minimum inhibitory concentration against staphylococcus aureus ATCC 6538. The format is functional. In short, it runs like this:
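Agar dilution: 1% stocks in 95% ethanol or water, serially diluted into nutrient agar (pH 6.8) to 1000, 100, 10 and 1 ppm. Plates were dried 30 min at 37 °C and spotted with ten drops of 24-h nutrient broth culture. Incubation was 48 h at 37 °C, in duplicate, with hexachlorophene as standard. MIC was the lowest level with no growth of any inoculum on either dish.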

Experiment [2] relates to Staphylococcus aureus. Kind of experiment: Bacteriostatic activity against Staphylococcus aureus ATCC 6538 at >10 ppm concentration; - = Negative. The format is functional, organism-based.
Experiment [3] concerns Staphylococcus aureus. Kind of experiment: Bactericidal activity against Staphylococcus aureus ATCC 6538 at >10 ppm concentration; - = Negative. In kind it is functional, organism-based.
The test system of experiment [4] is Bacillus cereus. Kind of experiment: Activity at 10 ppm against Bacillus cereus NRRL 3711;* = Effective. In kind it is functional, organism-based. The method, boiled down: (§1)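 Gram-positive panel on nutrient agar containing compound at 10, 1.0 and 0.1 ppm, duplicate plates. Six 15-µL drops per species, each holding 10⁷ vegetative cells (10⁶ for L. plantarum). Hexachlorophene and no-compound plates were run alongside. Plates were incubated 5 days at 30 °C and scored for growth. MIC was taken as the lowest level with no colonies on either plate.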

The subject of experiment [5] is Staphylococcus aureus. In words: Bactericidal activity against Staphylococcus aureus ATCC 6538 at 10 ppm concentration; - = Negative. The format is functional, organism-based. In short, it runs like this: (§2)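 S. aureus was inoculated at 10⁷/mL into 10 mL nutrient broth with 10 ppm compound. Those tubes were centrifuged (10000g, 10 min), resuspended in sterile diluent and streaked onto nutrient agar. Colonies after 48 h at 30 °C meant bacteriostatic; none meant bactericidal.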

Experiment [6] relates to Staphylococcus aureus. Kind of experiment: Bacteriostatic activity against Staphylococcus aureus ATCC 6538 at 10 ppm concentration; + =Positive. The format is functional, organism-based. In short, it runs like this: as §2
Experiment [7] deals with Staphylococcus aureus. In words: Activity at 10 ppm against Staphylococcus aureus ATCC 6538;* = Effective. In kind it is functional, organism-based.
Experiment [8] concerns Lactiplantibacillus plantarum. Kind of experiment: Activity at 10 ppm against Lactobacillus plantarum;* = Effective. The format is functional, organism-based. In short, it runs like this:
as §1

The test system of experiment [9] is Lactiplantibacillus plantarum. Kind of experiment: Activity at 1 ppm against Lactobacillus plantarum; x=Effective. In kind it is functional, organism-based. In short, it runs like this:
as §1

Experiment [10] deals with Staphylococcus aureus. Kind of experiment: Bactericidal activity against Staphylococcus aureus ATCC 6538 at 1 ppm concentration; + =Positive. The format is functional, organism-based.
The subject of experiment [11] is Staphylococcus aureus. In words: Activity at 1 ppm against Staphylococcus aureus ATCC 6538; x=Effective. In kind it is functional, organism-based.
In experiment [12] the test system is Bacillus cereus. In words: Activity at 1 ppm against Bacillus cereus NRRL 3711; x=Effective. In kind it is functional, organism-based. The method, boiled down: as §1
Experiment [13] relates to Enterococcus faecalis. In words: Activity at 1 ppm against Streptococcus faecalis; x=Effective. The format is functional, organism-based. In short, it runs like this:
as §1

Experiment [14] deals with Staphylococcus aureus. In words: Bacteriostatic activity against Staphylococcus aureus ATCC 6538 at 1 ppm concentration; + =Positive. In kind it is functional, organism-based.
The test system of experiment [15] is Staphylococcus aureus. Kind of experiment: Activity at 10 ppm against Staphylococcus aureus ATCC 6538; x=Effective. The format is functional, organism-based.
Experiment [16] deals with Lactiplantibacillus plantarum. In words: Activity at 10 ppm against Lactobacillus plantarum; x=Effective. In kind it is functional, organism-based. The method, boiled down:
as §1

Experiment [17] concerns Staphylococcus aureus. Kind of experiment: Bactericidal activity against Staphylococcus aureus ATCC 6538 at 10 ppm concentration; -=Negative. The format is functional, organism-based. The method, boiled down:
as §2

Experiment [18] has as its system Bacillus cereus. Kind of experiment: Activity at 10 ppm against Bacillus cereus NRRL 3711; d=A few resistant colonies grew. In kind it is functional, organism-based. The method, boiled down:
as §1

Experiment [19] concerns Staphylococcus aureus. In words: Bacteriostatic activity against Staphylococcus aureus ATCC 6538 at 10 ppm concentration; x=Effective. The format is functional, organism-based. In short, it runs like this:
as §2

Experiment [20] concerns Enterococcus faecalis. Kind of experiment: Activity at 10 ppm against Streptococcus faecalis; x=Effective. The format is functional, organism-based. In short, it runs like this:
as §1

Experiment [21] deals with Staphylococcus aureus. Kind of experiment: Bactericidal activity against Staphylococcus aureus ATCC 6538 at 10 ppm concentration; + =Positive. The format is functional, organism-based. In short, it runs like this: as §2
Experiment [22] deals with Staphylococcus aureus. Kind of experiment: Bacteriostatic activity against Staphylococcus aureus ATCC 6538 at 10 ppm concentration; - = Negative. In kind it is functional, organism-based. The method, boiled down:
as §2

The subject of experiment [23] is Enterococcus faecalis. In words: Activity against Streptococcus faecalis; xe=S. faecalis was inhibited at 10 p.p.m. but not at 1 ppm. The format is functional, organism-based. In short, it runs like this: as §1
Experiment [24] concerns Staphylococcus aureus. In words: Bactericidal activity against Staphylococcus aureus ATCC 6538 at 1 ppm concentration; - = Negative. In kind it is functional, organism-based.

Structures are written as SMILES. ≈ marks a conversion by molar mass, not a printed value.

As to `CCCCCCCCC(=O)Nc1cc(Cl)ccc1O`, in experiment [1], the MIC was 1 µg/mL (≈ 3.52 µM). Besides, the Activity result in experiment [2] and in experiment [3] was “Negative” throughout.
Turning to `CCCCCCCC(=O)Nc1cc(Cl)cc(Cl)c1`, the Activity entry in experiment [4] is “Concentration effective”; in experiment [5], “Negative”; in experiment [6] it was “Negative”; in [7], “Concentration effective”; in experiment [8] it was “Concentration effective”. This compound gave a minimum inhibitory concentration (MIC) in experiment [1] of 1 µg/mL (≈ 3.47 µM).
As to `C=C(CCCCCCCC)C(=O)Nc1cc([N+](=O)[O-])ccc1O`, the Activity entry was “Concentration effective” in experiment [9]; “Positive” in experiment [10]; “Concentration effective” in [11]; “Concentration effective” in experiment [12]; “Concentration effective” in experiment [13]; “Positive” in experiment [14]. In experiment [1], this compound had a minimal inhibitory concentration (MIC) of 1 µg/mL (≈ 3.12 µM).
Regarding `CCCCCCCC(=O)Nc1ccc(Cl)c(Cl)c1`, the Activity result in experiment [15] was “Concentration effective”; in experiment [6] it was “Negative”; in experiment [16], “Concentration effective”; in [17], “Negative”; in experiment [18], “A few resistant colonies grew”. This compound came in with a minimal inhibitory concentration (MIC) in experiment [1] of 1 µg/mL (≈ 3.47 µM).
On to `CCCCCCCCCC(=O)Nc1cc([N+](=O)[O-])ccc1O`, for which the Activity entry in experiment [19] is “Concentration effective”; in [5], “Negative”; in experiment [6] it was “Negative”. The compound further registered an MIC in experiment [1] of 1 µg/mL (≈ 3.24 µM).
For `CCCc1ccc(S(=O)(=O)Nc2ccc(Cl)c(Cl)c2)cc1`, the Activity result was “Concentration effective” in [20], “Negative” in experiment [21], “Negative” in experiment [22] and “Concentration effective” in experiment [16]. The compound also came in with a minimum inhibitory concentration (MIC) in experiment [1] of 1 µg/mL (≈ 2.9 µM).
On to `C=C(CCCCCCC)C(=O)Nc1cc([N+](=O)[O-])ccc1O`, for which the Activity entry in experiment [9] is “Concentration effective”; in experiment [23] it was “Inhibited at 10ppm but not at 1ppm”; in experiment [11], “Concentration effective”; in experiment [24] it was “Negative”; in experiment [12], “Concentration effective”; in experiment [14] it was “Negative”. Moreover, in experiment [1], the MIC came to 1 µg/mL (≈ 3.26 µM).

As a reminder, the MIC is the lowest concentration that inhibits growth of the organism. A higher MIC goes with a need for much substance.

Values taken from ChEMBL document CHEMBL1122485, “Antibacterially active substituted anilides of carboxylic and sulfonic acids” (1983).
